Data published in ChEMBL document CHEMBL1123469, “Synthesis and activity of 6-aryl-3-(hydroxypolymethyleneamino)pyridazines in animal models of epilepsy” (1986).

Legend:
Type in all cases: functional
Mus musculus [1] = assay: Evaluated for Bicuculline-induced seizures (anticonvulsant activity) when administered at 100 mg/kg orally in mice.; conditions: route oral
Procedure, shortened: (§1)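 Female Swiss CD1 mice (18-23 g) were dosed orally at 20 mL/kg, test compounds in dilute HCl (pH 3) and references in gum tragacanth. Protection against bicuculline- or pentylenetetrazole-induced clonic/tonic seizures and lethality was scored.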

Mus musculus [2] = assay: Evaluated for the sedative property by the rotarod test at 100 mg/kg.
Procedure, shortened: (§2)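 Motor coordination was tested on the rotorod in groups of 10 female Swiss CD1 mice (18-23 g). Drug or vehicle was given orally, test compounds in dilute HCl (pH 3), 60 min before testing.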

Mus musculus [3] = assay: Evaluated for anticonvulsant activity when administered orally in mice by Maximal electroshock (MES).; conditions: po
Procedure, shortened: (§3)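 Female Swiss CD1 mice (18-23 g), groups of 10, were dosed orally at 20 mL/kg. Test compounds were given in dilute HCl (pH 3) and references in 5% gum tragacanth, 60 min before a 60-V alternating current for 0.3 s through corneal electrodes. Protection meant abolition of the hindlimb tonic extensor component.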

Mus musculus [4] = assay: Evaluated for Bicuculline-induced lethality (anticonvulsant activity) when administered orally in mice.; conditions: po
Procedure, shortened: (§4)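 Female Swiss albino CD1 mice (18-23 g), oral dosing (20 mL/kg); test compounds dissolved in dilute HCl (pH 3), reference drugs suspended in 5% gum tragacanth. Bicuculline challenge, scoring protection from seizures and from lethality. […] Weakly active agents reported as percent protected at the stated dose.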

Mus musculus [5] = assay: Evaluated for Bicuculline-induced seizures (anticonvulsant activity) when administered orally in mice.; conditions: po; procedure, shortened: as §1
Mus musculus [6] = species: Mus musculus; assay: Sedative property by the rotarod test; procedure, shortened: as §2
Mus musculus [7] = assay: Anticonvulsant activity when administered 100 mg/kg orally in mice Maximal electroshock (MES); conditions: route oral; procedure, shortened: as §3
Mus musculus [8] = assay: Compound was evaluated for the sedative property by the rotarod test at 250 mg/kg
Procedure, shortened: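 Rotorod motor-coordination test in female Swiss albino CD1 mice (18-23 g). Groups of 10 mice dosed with test drug or vehicle 60 min before testing; test compounds dissolved in dilute HCl (pH 3).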

Mus musculus [9] = assay: Compound was evaluated for Bicuculline-induced lethality (anticonvulsant activity) when administered 250 mg/kg orally in mice; conditions: route oral; procedure, shortened: as §4
Mus musculus [10] = assay: Compound was evaluated for Bicuculline-induced seizures (anticonvulsant activity) when administered 250 mg/kg orally in mice; conditions: route oral; procedure, shortened: as §1
Mus musculus [11] = assay: Compound was evaluated for anticonvulsant activity when administered 250 mg/kg orally in mice Maximal electroshock (MES); conditions: route oral; procedure, shortened: as §3
Mus musculus [12] = assay: Evaluated for Bicuculline-induced lethality (anticonvulsant activity) when administered 100 mg/kg orally in mice.; conditions: route oral; procedure, shortened: as §4
Papio hamadryas = species: Papio hamadryas; assay: Antagonist activity to generalized seizures Photically induced seizures in senegalese Papio papio baboons
Procedure, shortened: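 Naturally photosensitive baboons of both sexes (4-7 kg) were dosed orally, test compounds in dilute HCl (pH 3) and references in 5% gum tragacanth, at 4 mL/kg. They were photically stimulated at hourly intervals afterwards, and the myoclonic response was graded after Killam. Threshold active dose is the first dose that protected at least two of four animals for at least 2 h.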

Mus musculus [13] = species: Mus musculus; assay: Sedative properties by the rotarod test; procedure, shortened: as §2
Mus musculus [14] = assay: Anticonvulsant activity in tonic seizures when administered orally in mice; conditions: po
Rattus norvegicus = species: Rattus norvegicus; assay: Antagonist activity to generalized seizures kindled amygdaloid seizures in rats
Procedure, shortened: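 Male Sprague-Dawley rats (200-500 g), groups of 10, carried platinum electrodes in the right basolateral amygdala. They counted as kindled after stage-5 seizures on 3 consecutive days at 30-90 μA. A control stimulation was followed by an oral dose (5 mL/kg) and restimulation 1 h later. After-discharge duration and Racine seizure stage were compared with vehicle.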

Mus musculus [15] = assay: Anticonvulsant activity in Clonic seizures when administered orally in mice; conditions: po; procedure, shortened: as §1
Mus musculus [16] = assay: Anticonvulsant activity in Maximal electroshock (MES) when administered orally in mice; conditions: po; procedure, shortened: as §3

| SMILES | Protected (Mus musculus [1]) [%] | Protected (Mus musculus [2]) [%] | ED50 (Mus musculus [3]) [mg/kg] | ED50 (Mus musculus [4]) [mg/kg] | Protected (Mus musculus [7]) [%] | also measured |
| --- | --- | --- | --- | --- | --- | --- |
| OC1CCN(c2ccc(-c3ccc(F)cc3)nn2)CC1 | 10 | 50 | – | – | – | – |
| Cc1ccccc1-c1ccc(N2CCC(O)CC2)nn1 | – | – | 30 | 60 | – | ED50 (Mus musculus [5]): 40 mg/kg |
| Cc1cc(Cl)ccc1-c1ccc(N2CCC(O)CC2)nn1 | – | – | 10 | 10 | – | ED50 (Mus musculus [6]): 64 mg/kg; ED50 (Mus musculus [5]): 10 mg/kg |
| CNC(=O)OC1CCN(c2ccc(-c3ccc(Cl)c(Cl)c3)nn2)CC1 | 0 | 0 | – | – | 50 | – |
| OC1CCN(c2ccc(-c3cccc(C(F)(F)F)c3)nn2)CC1 | 0 | 50 | – | – | – | – |
| O=C(Nc1cccc(Cl)c1)OC1CCN(c2ccc(-c3ccccc3Cl)nn2)CC1 | 0 | 0 | – | – | 35 | – |
| O=COC1CCN(c2ccc(-c3ccc(Cl)cc3Cl)nn2)CC1 | 50 | – | 24 | – | – | ED50 (Mus musculus [6]): 69 mg/kg |
| Oc1ccc(-c2ccc(N3CCC(O)CC3)nn2)cc1 | – | – | – | – | – | Protected (Mus musculus [8]): 10%; Protected (Mus musculus [9]): 10%; Protected (Mus musculus [10]): 0%; Protected (Mus musculus [11]): 25% |
| CNC(=O)OC1CCN(c2ccc(-c3ccccc3Cl)nn2)CC1 | – | – | – | 9 | – | ED50 (Mus musculus [6]): 37 mg/kg |
| O=[N+]([O-])c1ccc(-c2ccc(N3CCC(O)CC3)nn2)cc1 | – | – | – | 57 | 40 | ED50 (Mus musculus [5]): 54 mg/kg |
| CNC(=O)OC1CCN(c2ccc(-c3cccs3)nn2)CC1 | 0 | 10 | – | – | 10 | Protected (Mus musculus [12]): 20% |
| Cc1ccc(-c2ccc(N3CCC(O)CC3)nn2)cc1 | 0 | 0 | 73 | – | – | Protected (Mus musculus [12]): 50% |
| OC1CCN(c2ccc(-c3cccs3)nn2)CC1 | 0 | 0 | – | – | 0 | – |
| CC(=O)OC1CCN(c2ccc(-c3ccc(Cl)cc3Cl)nn2)CC1 | – | – | 14 | 8.3 | – | ED50 (Mus musculus [6]): 70 mg/kg; ED50 (Mus musculus [5]): 9.8 mg/kg |
| O=C(OC1CCN(c2ccc(-c3ccccc3Cl)nn2)CC1)c1ccc(Cl)cc1 | 0 | 0 | – | – | 0 | – |
| OC1CCN(c2ccc(-c3ccc(Cl)cc3Cl)nn2)CC1 [ENDIXAPRINE] | – | – | – | 8.5 | – | Threshold active dose (Papio hamadryas): 50 mg/kg; ED50 (Mus musculus [13]): 34 mg/kg; ED50 (Mus musculus [14]): 11 mg/kg; Threshold active dose (Rattus norvegicus): 20 mg/kg; ED50 (Mus musculus [15]): 18 mg/kg; ED50 (Mus musculus [16]): 14 mg/kg; ED50 (Mus musculus [5]): 8.5 mg/kg |
| CCCC(=O)OC1CCN(c2ccc(-c3ccccc3Cl)nn2)CC1 | – | 0 | – | 30 | – | – |
| OC1CCCN(c2ccc(-c3ccccc3Cl)nn2)C1 (centres undefined) | 0 | 0 | – | – | 15 | – |
| CCC(=O)OC1CCN(c2ccc(-c3ccc(Cl)cc3Cl)nn2)CC1 | – | – | 50 | 13 | – | ED50 (Mus musculus [6]): 71 mg/kg; ED50 (Mus musculus [5]): 16 mg/kg |
| OC1CCN(c2ccc(-c3ccccc3F)nn2)CC1 | – | 0 | – | 34 | – | – |
| OC1CCN(c2ccc(-c3cccc4ccccc34)nn2)CC1 | 40 | 0 | – | – | – | Protected (Mus musculus [12]): 0% |
| CNC(=O)OC1CCN(c2ccc(-c3ccc(Cl)cc3)nn2)CC1 | 20 | 0 | – | – | 20 | – |
| CNC(=O)OC1CCN(c2ccc(-c3ccc(F)cc3)nn2)CC1 | 40 | 20 | 40 | – | – | Protected (Mus musculus [12]): 30% |
| O=[N+]([O-])c1cccc(-c2ccc(N3CCC(O)CC3)nn2)c1 | 0 | 30 | 79 | – | – | Protected (Mus musculus [12]): 20% |
| OC1CCN(c2ccc(-c3ccccc3Cl)nn2)CC1 [LODAXAPRINE] | – | – | – | 34 | – | Threshold active dose (Papio hamadryas): 40 mg/kg; ED50 (Mus musculus [13]): 138 mg/kg; ED50 (Mus musculus [14]): 29 mg/kg; Threshold active dose (Rattus norvegicus): 20 mg/kg; ED50 (Mus musculus [15]): 77 mg/kg |
| Clc1ccccc1-c1ccc(N2CCC3(CC2)OCCO3)nn1 | 40 | 0 | – | – | – | Protected (Mus musculus [12]): 30% |
